# Sampled rows, rich in hits. Any-hit rate of the full collection: about 1.9%.
# PP5 inh = PP5 phosphatase inhibitors, primary screen, biochemical, fluorescence | AID 1987, 2009 | purified PP5c, OMFP substrate fluorescence | Serine/threonine-protein phosphatase 5 (Homo sapiens), P53041 | inhibition, % at 6.7 µM | hit rate 0.18% among 320,000;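 active = inhibition above the campaign's mean inhibition across all tested compounds plus 3 SD, cut at about 9.5% in these data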;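 note: 0% = DMSO only and 100% = 100 µM cantharidin control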
# Scp1 inh = Scp-1 phosphatase inhibitors, primary screen, biochemical, colorimetric, uHTS | Carboxy-terminal domain RNA polymerase II polypeptide A small phosphatase 1 (Homo … | Recombinant Scp1, phosphopeptide, malachite green phosphate absorbance | inhibition, % at 20 µM | hit rate 0.88% among 340,000 | AID 493091, 2011;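 active = inhibition above about 50% at 20 µM, limit read from the data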;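 note: plate controls were DMSO wells with enzyme for no effect and wells lacking enzyme for full effect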
#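 Material – SCP-1 phosphatase catalytic domain, residues 76-261 · Buffer or medium – Acidic Tris acetate buffer with magnesium and detergent · Also added – Phospho 17-mer peptide substrate · Compound – single 20 µM dose, 1% DMSO · Times – 45 min room-temperature reaction, 5 min colour, 30 min stabiliser · Technique – Phosphate-binding colour reagent, absorbance read at 630 nm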
# PP1 counter = PP1-alpha phosphatase inhibitors, primary screen, counter-screen for PP5 inhibitor project, biochemical, fluorescence, OMFP substrate, single point; inhibition, % at 6.7 µM; hit rate 0.9% among 320,000; purified PP1alpha; Serine/threonine-protein phosphatase PP1-alpha catalytic subunit (Homo sapiens), P62136;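 active = inhibition above the mean inhibition of all tested compounds plus 3 SD, computed separately for each screening campaign, cut at about 15% in these data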
# LMPTP block = LMPTP phosphatase inhibitors, primary screen, biochemical, fluorescence intensity, uHTS; hit rate 0.22% among 360,000; AID 651560, 2012; inhibition, % at 20 µM; recombinant LMPTP-A, OMFP fluorogenic substrate; Low molecular weight phosphotyrosine protein phosphatase (Homo sapiens), P24666;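 active = compounds that cut the enzyme signal by at least half of the control window in the single-dose screen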;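 note: plate controls were DMSO wells with enzyme plus substrate for no effect and substrate without enzyme for full effect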
# Target sequence (P24666 whole entry, looked up): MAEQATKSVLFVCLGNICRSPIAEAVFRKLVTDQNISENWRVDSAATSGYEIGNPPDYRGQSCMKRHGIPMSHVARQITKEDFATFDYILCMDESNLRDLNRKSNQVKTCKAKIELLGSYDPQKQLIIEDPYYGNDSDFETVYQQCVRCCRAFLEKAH
#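 material = LMPTP-A | quantity = 0.625 nM enzyme | reagent = OMFP substrate, 400 µM final | buffer or medium = Bis-Tris pH 6.0, DTT, detergent | detection = endpoint fluorescence intensity from OMFP dephosphorylation | dosing = single 20 µM dose | read-out basis = % inhibition relative to no-enzyme and uninhibited control wells | control set = no-enzyme and uninhibited controls | timing = 50 min at room temperature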
# STEP block = STEP phosphatase inhibitors, primary screen, biochemical, fluorescence intensity, uHTS; Tyrosine-protein phosphatase non-receptor type 5 (Homo sapiens), P54829; recombinant STEP, OMFP fluorogenic substrate; inhibition, % at 20 µM; hit rate 0.25% among 360,000;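 active = inhibition at 20 µM, scaled per plate between control wells, above about 37%, limit read from the data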;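 note: 0% = DMSO with enzyme and substrate and 100% = substrate only without enzyme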
# Target sequence (P54829 whole entry, looked up): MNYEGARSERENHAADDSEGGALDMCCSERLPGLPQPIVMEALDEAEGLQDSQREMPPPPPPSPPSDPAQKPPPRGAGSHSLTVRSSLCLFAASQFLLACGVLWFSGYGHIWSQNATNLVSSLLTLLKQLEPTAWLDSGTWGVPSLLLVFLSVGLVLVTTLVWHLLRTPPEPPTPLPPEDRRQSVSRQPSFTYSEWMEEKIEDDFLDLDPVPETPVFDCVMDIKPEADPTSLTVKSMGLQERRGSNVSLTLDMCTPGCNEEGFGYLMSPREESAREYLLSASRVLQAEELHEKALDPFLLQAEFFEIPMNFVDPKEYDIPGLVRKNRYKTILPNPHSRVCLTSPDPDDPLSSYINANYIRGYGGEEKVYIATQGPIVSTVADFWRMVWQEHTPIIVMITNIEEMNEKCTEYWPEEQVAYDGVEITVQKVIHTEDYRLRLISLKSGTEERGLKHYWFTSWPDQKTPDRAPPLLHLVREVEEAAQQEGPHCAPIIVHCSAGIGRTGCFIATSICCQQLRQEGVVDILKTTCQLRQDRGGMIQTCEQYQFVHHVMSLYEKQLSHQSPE
#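 Test system: STEP tyrosine phosphatase / Reagent: OMFP at 25 µM / Doses: 20 µM, 1% DMSO / Read-out: percent inhibition scaled to no-enzyme and uninhibited-enzyme controls, plate-pattern corrected / Detection: FITC-channel fluorescence of OMFP product / Medium: Bis-Tris buffer pH 6.0, 2.5 mM DTT, 0.005% Tween 20 / Schedule: 20 min at room temperature, dark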
# Scp-1 conf = Scp-1 phosphatase inhibitors, retest, confirmation, biochemical, colorimetric, single concentration; shares compounds with Scp1 inh; recombinant SCP-1 catalytic domain, phosphate release, malachite green absorbance; inhibition, % at 20 µM; hit rate 61% among 2,500;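 note: plate controls were DMSO with enzyme for no effect and buffer wells lacking enzyme for full effect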
# MG interference = colorimetric readout interference by compounds, confirmation, artefact control for Scp-1 inhibitor project, biochemical, single concentration. apparent inhibition (interference), % at 20 µM. Colorimetric interference counterscreen, malachite green absorbance 630 nm. AID 540313, 2011. shares compounds with Scp1 inh. 2,500 tested, under 10 active;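 note: compounds added after enzyme reaction finished so only phosphate colour detection is probed; plate controls were DMSO wells with completed Scp-1 reaction for no effect and substrate wells lacking enzyme for full effect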
# Scp-1 Tm shift = Scp-1 binding by thermal shift, confirmation, orthogonal assay for Scp-1 inhibitor project, biophysical, differential scanning fluorimetry; AID 540329, 2011; shares compounds with Scp1 inh; Recombinant SCP1, Sypro Orange thermal shift Tm; hit rate 25% among 1,500; thermal shift relative to vanadate control, % at 40 µM;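 active = substances whose mean melting-temperature shift, as a percentage of the reference inhibitor's shift, reaches about 5.3%, limit read from the data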;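 note: 0% = Tm of DMSO wells and 100% = Tm with sodium orthovanadate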
# Active calls of the source: *; · = not tested or not shown; ! = not confirmed by another sample.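 Rule for the calls, unless noted: active = inhibition of at least 30% at 20 µM; inactive = the rest.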
SMILES,PP5 inh,Scp1 inh,PP1 counter,LMPTP block,STEP block,Scp-1 conf,MG interference,Scp-1 Tm shift
Cc1cc(/C=C2\C(=O)NC(=O)N(c3ccccc3F)C2=O)c(C)n1-c1cc(C(=O)O)cc(C(=O)O)c1,1,55*,3,1,42*,32*,-15,9.9*
C[C@H]1[C@H](OC(=O)CCC(=O)NCc2ccc(C(=O)O)cc2)O[C@@H]2O[C@@]3(C)CC[C@H]4[C@H](C)CC[C@@H]1C24OO3,1,4,7,0,-1,·,·,·
O=C(O)c1ccccc1-c1ccc(C=C2C(=O)N(c3ccccc3)C(=S)N(c3ccccc3)C2=O)o1,1,58*,6,4,4,54*,-11,2
O=C(CCN1CC2CCC(CC2)C1)c1cccs1,·,5,·,-2,-2,·,·,·
COc1ccc2nc3c(C)n(C)ccc-3c2c1,·,-10,·,4,-2,·,·,·
CCOC(=O)c1ccccc1C(=O)OCC,2,-12,-4,-2,-3,·,·,·
CCOC(=O)C1=C(C)c2ccccc2OC1(C(=O)OCC)c1ccccc1 (stereo not drawn),·,103*,·,-1,-4,39*,-18,-31
COc1ccc(CN2C(=O)NC(=O)/C(=C/c3cc(OC)c(OC)c(OC)c3)C2=O)cc1,1,4,-1,-1,-1,·,·,·
O=C(O)c1cccc2c1NC(c1cccc([N+](=O)[O-])c1)C1CC(Sc3ccccc3[N+](=O)[O-])C(Cl)C21 (stereo not drawn),·,1,·,36,8,·,·,·
CCCC[N+]12CCC(CC1)C(C(=O)c1cccs1)C2 (stereo not drawn),0,98*,-2,0,-2,103*,6,-4
COc1ccc(OP(=O)(Nc2ccccc2)Nc2ccccc2)cc1,1,-8,-1,-1,-2,·,·,·
CNC(C(=O)c1ccccc1)C(OC(C)=O)c1cccc([N+](=O)[O-])c1 (stereo not drawn),1,88*,-5,0,1,-10,-10,·
CCOc1ccccc1N=C1SCCCN1C,1,55*,-5,0,0,67*,-11,-7
COC(=O)C1=C(c2cc3ccccc3o2)C[C@@H]2CC[C@H]1N2C(=O)N1CCC(O)CC1,3,-7,0,-1,0,·,·,·
CC[N+](C)(CC)CCCCOc1ccc2c(c1)C(=O)c1cc(OCCCC[N+](C)(CC)CC)ccc1-2,1,103*,-5,3,2,62*,-2,1
CC(C)[N+]12CCC(CC1)C(C(O)(c1ccccc1)c1ccccc1)C2 (stereo not drawn),-4,99*,-2,-1,-4,87*,-11,-27
CN1C(=O)N(C)C(=O)C2(Cc3ccccc3N3CCOCC32)C1=O (stereo not drawn),3,-5,-1,-2,1,·,·,·
Cc1cccc(-n2c(O)c(/C=C3/C(c4ccccc4)=Nc4ccccc43)c(=O)[nH]c2=O)c1,5,-16,3,1,-2,·,·,·
CCCCC(=O)N/N=C/c1c(O)n(Cc2ccco2)c(=O)[nH]c1=O,1,-7,2,-2,-3,·,·,·
CCC(CO)(C(=O)OC1C[N+]2(C)CCC1CC2)c1ccccc1 (stereo not drawn),-2,94*,-5,0,1,80*,-17,-1
CCN(CC)P(=O)(c1n(CC)cc[n+]1CC)N(CC)CC,0,103*,1,3,-3,80*,-19,-10
CC(=O)c1c(C)[nH]c(C(=O)N2CCC3(CC2)OCCO3)c1C,1,-5,-4,-1,-4,·,·,·
COc1ccc(CN2C(=O)NC(=O)/C(=C/c3ccoc3)C2=O)cc1,2,72*,-6,24,68*,71*,-13,1
O=C1NC(=O)C(=Cc2ccc(SC3CCCCC3)o2)C(=O)N1,4,53*,5,5,1,75*,-9,-7
COc1ccc2c(c1OC)C(=O)OC2c1c(O)n(C2CCCCC2)c(=O)[nH]c1=O (stereo not drawn),2,-2,1,0,-18,·,·,·
SMILES,PP5 inh,Scp1 inh,PP1 counter,LMPTP block,STEP block,Scp-1 conf,MG interference,Scp-1 Tm shift
CCCCCC(=O)N[C@@H](c1ccccc1)[C@@H](O)C(=O)O[C@H]1C[C@@]2(O)[C@@H](OC(=O)c3ccccc3)C3[C@](C)(C(=O)[C@H](O)C(=C1C)C2(C)C)[C@@H](OC1OCC(O)C(O)C1O)C[C@H]1OC[C@@]31OC(C)=O (stereo partly drawn),-1,-13,-3,0,-1,-14,-8,·
CC(C)CC(NC(=O)CCCNC(=O)CCC(=O)OC1O[C@H]2OC3(C)CC[C@H]4[C@H](C)CCC(C1C)C24OO3)C(=O)O (stereo partly drawn),-1,95*,-2,-1,-4,-12,-13,·
Cc1ccc2c(c1Cl)NC(C(=O)O)C1CC(Sc3ccccc3[N+](=O)[O-])C(Cl)C21 (stereo not drawn),1,60*,2,42,5,65*,-16,18*
CCc1ccccc1N1C(=O)NC(=O)/C(=C\c2cc(C)n(C)c2C)C1=O,3,-9,1,0,-1,·,·,·
NS(=O)(=O)c1ccc(-c2ccc(C=C3C(=O)NC(=O)NC3=O)o2)cc1,-1,8,5,-1,0,·,·,·
O=C(O)CCn1cc(C=C2C(=O)NC(=S)NC2=O)c(-c2cccc(Cl)c2)n1,-3,67*,-7,0,-2,42*,-13,-19
CCN1CCN(C(c2cccs2)C(C)NC(=O)Oc2ccccc2)CC1 (stereo not drawn),0,-1,2,-1,-2,·,·,·
CN(C)C1=NC(N(C)C)=NP(N(C)C)(N(C)C)=N1,-2,-1,-1,-2,-2,·,·,·
Cn1c[n+](C)cc1C(O)c1ccccc1 (stereo not drawn),1,92*!,0,-1,-2,84*,-11,-1
CC(=O)Nc1ccc(N=Cc2c(O)n(Cc3ccco3)c(=O)[nH]c2=O)cc1,1,72*,0,1,6,51*,-7,-6
Cc1cc(/C=C2/C(=O)NC(=O)N(C)C2=O)c(C)n1-c1ccccc1,-1,-7,-1,2,-3,·,·,·
C[n+]1ccc(-c2ccncc2)cc1,2,96*,-5,-5,2,4,-9,·

# Screening results as filed in PubChem BioAssay.
